Drawing on ChEMBL document CHEMBL5154665, “Design, synthesis, biochemical evaluation, radiolabeling and in vivo imaging with high affinity class-IIa histone deacetylase inhibitor for molecular imaging and targeted therapy” (Eur J Med Chem, 2022), this text covers IC50 for one molecule.

Assay [1] addresses T1, Histone deacetylase 11 (Homo sapiens, UniProt Q96DB2).
T1 sequence (Q96DB2 whole entry): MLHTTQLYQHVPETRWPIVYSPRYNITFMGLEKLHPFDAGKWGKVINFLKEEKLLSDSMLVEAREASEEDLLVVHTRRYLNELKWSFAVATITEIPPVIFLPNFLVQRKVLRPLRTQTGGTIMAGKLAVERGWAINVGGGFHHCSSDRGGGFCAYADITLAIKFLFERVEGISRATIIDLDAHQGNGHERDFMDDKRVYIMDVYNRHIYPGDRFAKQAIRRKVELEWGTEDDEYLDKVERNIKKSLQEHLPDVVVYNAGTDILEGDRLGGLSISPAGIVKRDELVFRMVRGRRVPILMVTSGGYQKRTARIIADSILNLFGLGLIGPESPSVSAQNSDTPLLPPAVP
The assay can be described thus: Inhibition of recombinant human HDAC11 using fluorogenic substrate by fluorescence microplate reader assay. Summed up: (§1)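 Recombinant human HDAC isoforms were tested at 9 inhibitor dilutions in commercial fluorogenic enzyme kits, per the manufacturer's protocol. For class IIa enzymes, deacetylation of a TFA-lysine substrate lets trypsin release a fluorophore, read on a microplate reader. IC50 came from a nonlinear fit of % HDAC activity inhibition against compound concentration.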

A short description of assay [2]: Inhibition of HDAC class 2a in human L3.6pl cells using TFA-lysine as fluorogenic substrate by fluorescence microplate reader assay. It counts as cell-based.
Assay [3] deals with T2, Protein deacetylase HDAC6 (Homo sapiens, UniProt Q9UBN7).
T2 sequence (Q9UBN7 whole entry): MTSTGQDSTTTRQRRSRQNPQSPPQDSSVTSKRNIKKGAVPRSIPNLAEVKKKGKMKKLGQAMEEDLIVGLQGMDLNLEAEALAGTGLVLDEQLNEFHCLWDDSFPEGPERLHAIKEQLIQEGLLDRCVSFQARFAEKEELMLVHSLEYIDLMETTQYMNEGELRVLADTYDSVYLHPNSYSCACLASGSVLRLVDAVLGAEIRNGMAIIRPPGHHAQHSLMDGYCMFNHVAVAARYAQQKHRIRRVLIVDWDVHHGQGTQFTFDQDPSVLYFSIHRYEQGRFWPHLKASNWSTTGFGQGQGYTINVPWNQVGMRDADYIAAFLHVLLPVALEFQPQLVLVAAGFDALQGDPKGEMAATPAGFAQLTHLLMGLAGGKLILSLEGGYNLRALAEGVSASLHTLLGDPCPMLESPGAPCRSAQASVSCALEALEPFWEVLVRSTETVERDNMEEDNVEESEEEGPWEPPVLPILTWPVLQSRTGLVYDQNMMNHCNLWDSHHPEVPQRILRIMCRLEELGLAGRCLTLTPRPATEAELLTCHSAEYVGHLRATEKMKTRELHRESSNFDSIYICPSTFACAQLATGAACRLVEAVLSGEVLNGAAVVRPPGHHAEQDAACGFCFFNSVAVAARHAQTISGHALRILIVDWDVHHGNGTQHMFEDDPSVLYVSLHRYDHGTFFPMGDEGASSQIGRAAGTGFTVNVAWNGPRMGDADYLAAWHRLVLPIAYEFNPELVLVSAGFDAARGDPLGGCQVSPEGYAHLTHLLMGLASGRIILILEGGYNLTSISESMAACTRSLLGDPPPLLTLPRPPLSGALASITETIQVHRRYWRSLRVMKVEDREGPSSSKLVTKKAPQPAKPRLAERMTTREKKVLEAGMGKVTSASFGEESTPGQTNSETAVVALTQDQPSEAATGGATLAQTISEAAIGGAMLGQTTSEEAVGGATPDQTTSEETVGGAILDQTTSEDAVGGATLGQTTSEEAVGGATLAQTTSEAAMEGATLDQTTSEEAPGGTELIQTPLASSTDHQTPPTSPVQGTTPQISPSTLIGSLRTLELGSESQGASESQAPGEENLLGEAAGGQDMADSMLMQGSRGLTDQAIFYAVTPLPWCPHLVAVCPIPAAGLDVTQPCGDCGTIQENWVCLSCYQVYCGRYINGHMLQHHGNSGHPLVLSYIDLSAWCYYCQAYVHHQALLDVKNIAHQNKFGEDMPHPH
As to the kind of experiment: Inhibition of recombinant human HDAC6 using fluorogenic substrate by fluorescence microplate reader assay. A digest of the protocol: as §1

The target in assay [4] is Histone deacetylase 9 (Homo sapiens, UniProt Q9UKV0). The assay can be described thus: Inhibition of recombinant human HDAC9 using fluorogenic substrate by fluorescence microplate reader assay. A digest of the protocol: as §1
Assay [5] can be described thus: Inhibition of HDAC class 2b in human L3.6pl cells using TFA-lysine as fluorogenic substrate by fluorescence microplate reader assay. It counts as cell-based.
Assay [6] in a line: Inhibition of HDAC class 2b in human THP-1 cells using TFA-lysine as fluorogenic substrate by fluorescence microplate reader assay. It counts as cell-based.
Assay [7] is described as follows: Inhibition of HDAC class 2a in human HT-29 cells using TFA-lysine as fluorogenic substrate by fluorescence microplate reader assay. It counts as cell-based. A digest of the protocol: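 HT-29 cells were plated at 200,000 cells/well in RPMI without phenol red with 0.1% FBS, with 100 µM Boc-Lys-TFA for class IIa or 200 µM Boc-Lys-Ac for class I/IIb. Compounds ran as an 11-point curve (5% final DMSO), with 5 µM trichostatin A as the positive control. Incubation was 3 h at 37 °C, then trypsin developer with Tween 80 for 1 h to lyse cells and release fluorophore.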

Assay [8] has as its target Histone deacetylase 3 (Homo sapiens, UniProt O15379). As to the kind of experiment: Inhibition of recombinant human HDAC3 using fluorogenic substrate by fluorescence microplate reader assay. Summed up:
as §1

Assay [9] can be described thus: Inhibition of HDAC class 2a in human PANC-1 cells using TFA-lysine as fluorogenic substrate by fluorescence microplate reader assay. The format is cell-based.

Sequence of Histone deacetylase 9 (Q9UKV0 whole entry): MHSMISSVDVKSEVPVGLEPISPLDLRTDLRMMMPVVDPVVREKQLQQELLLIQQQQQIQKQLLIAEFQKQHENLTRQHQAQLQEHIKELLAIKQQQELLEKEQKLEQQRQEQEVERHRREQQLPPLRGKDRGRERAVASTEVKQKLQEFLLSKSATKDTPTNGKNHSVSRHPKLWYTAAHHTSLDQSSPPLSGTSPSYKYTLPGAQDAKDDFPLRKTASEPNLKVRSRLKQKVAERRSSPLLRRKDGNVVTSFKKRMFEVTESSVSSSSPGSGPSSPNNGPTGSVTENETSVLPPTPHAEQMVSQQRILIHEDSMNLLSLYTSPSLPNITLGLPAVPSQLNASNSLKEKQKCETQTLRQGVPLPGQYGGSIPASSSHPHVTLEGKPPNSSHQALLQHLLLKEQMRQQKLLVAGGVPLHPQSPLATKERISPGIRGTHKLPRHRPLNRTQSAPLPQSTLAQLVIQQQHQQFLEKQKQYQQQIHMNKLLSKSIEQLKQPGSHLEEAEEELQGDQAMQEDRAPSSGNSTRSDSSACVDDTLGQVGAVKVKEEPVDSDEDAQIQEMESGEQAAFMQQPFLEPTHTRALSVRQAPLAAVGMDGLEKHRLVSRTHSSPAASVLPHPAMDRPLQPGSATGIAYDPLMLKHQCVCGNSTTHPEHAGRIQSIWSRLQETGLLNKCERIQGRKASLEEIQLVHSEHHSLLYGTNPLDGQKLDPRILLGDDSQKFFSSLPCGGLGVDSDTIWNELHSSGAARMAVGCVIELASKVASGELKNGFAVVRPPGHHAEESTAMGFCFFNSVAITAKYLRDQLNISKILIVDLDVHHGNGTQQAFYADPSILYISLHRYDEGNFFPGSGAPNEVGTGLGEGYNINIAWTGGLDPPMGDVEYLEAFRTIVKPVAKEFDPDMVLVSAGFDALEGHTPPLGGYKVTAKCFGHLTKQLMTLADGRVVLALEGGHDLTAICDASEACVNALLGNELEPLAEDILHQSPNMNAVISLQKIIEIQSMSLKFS
Sequence of Histone deacetylase 3 (O15379 whole entry): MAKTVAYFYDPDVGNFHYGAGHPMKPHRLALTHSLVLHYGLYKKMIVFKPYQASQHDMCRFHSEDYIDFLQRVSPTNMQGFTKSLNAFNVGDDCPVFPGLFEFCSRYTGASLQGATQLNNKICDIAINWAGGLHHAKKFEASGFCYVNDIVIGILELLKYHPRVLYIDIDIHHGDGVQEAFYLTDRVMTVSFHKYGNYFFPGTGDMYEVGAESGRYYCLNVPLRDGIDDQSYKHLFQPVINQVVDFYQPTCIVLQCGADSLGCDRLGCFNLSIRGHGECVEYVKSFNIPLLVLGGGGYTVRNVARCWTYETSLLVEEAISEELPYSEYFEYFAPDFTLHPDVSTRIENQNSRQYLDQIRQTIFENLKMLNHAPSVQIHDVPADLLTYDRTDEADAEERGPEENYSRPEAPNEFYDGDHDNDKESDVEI

As a reminder, the IC50 is the concentration needed to halve the response being measured. Turning to `CC(C)(CNC(=O)c1cccc(-c2noc(C(F)(F)F)n2)c1)c1coc(-c2ccccc2)n1`, the IC50 in assay [1] was more than 5000 nM; in assay [2], 893 nM; in assay [3] it was more than 5000 nM; in [4], 2.4 nM; in assay [5], more than 5000 nM; in assay [6] it was more than 5000 nM. The IC50 in [7] was 1000 nM; in assay [8], more than 5000 nM; in assay [9] it was 888 nM.
